Calls of active or inactive are those of the source.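 Rule for the calls: active = potentiation or inhibition of the KCNQ1 potassium channel at any tested concentration, with a dose response curve obtained; inactive = no effect at any concentration, or no dose response.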
Molecular target: Potassium voltage-gated channel subfamily KQT member 1 (Homo sapiens) (UniProt P51787)
Assay: KCNQ1 channel modulation, potentiation or inhibition, dose response, selectivity assay for KCNQ2 activator project, thallium flux, KCNQ1-expressing cells (AID 504417)
Conditions: FluxOR thallium flux fluorescence; series mostly up to 30 µM
In short: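 Test system: CHO cells expressing the KCNQ1 potassium channel; Also added: potassium sulfate plus thallium sulfate stimulus, 12.5 mM each in 5x stock; Timing: dye load 90 min, compound 20 min, room temperature; Technique: kinetic FluxOR thallium-flux fluorescence, 10 s baseline plus 110 s post-stimulus; Evaluation: Baseline-scaled fluorescence change, normalized to controls.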

Sequence of Potassium voltage-gated channel subfamily KQT member 1 (Homo sapiens) (P51787 whole entry, looked up): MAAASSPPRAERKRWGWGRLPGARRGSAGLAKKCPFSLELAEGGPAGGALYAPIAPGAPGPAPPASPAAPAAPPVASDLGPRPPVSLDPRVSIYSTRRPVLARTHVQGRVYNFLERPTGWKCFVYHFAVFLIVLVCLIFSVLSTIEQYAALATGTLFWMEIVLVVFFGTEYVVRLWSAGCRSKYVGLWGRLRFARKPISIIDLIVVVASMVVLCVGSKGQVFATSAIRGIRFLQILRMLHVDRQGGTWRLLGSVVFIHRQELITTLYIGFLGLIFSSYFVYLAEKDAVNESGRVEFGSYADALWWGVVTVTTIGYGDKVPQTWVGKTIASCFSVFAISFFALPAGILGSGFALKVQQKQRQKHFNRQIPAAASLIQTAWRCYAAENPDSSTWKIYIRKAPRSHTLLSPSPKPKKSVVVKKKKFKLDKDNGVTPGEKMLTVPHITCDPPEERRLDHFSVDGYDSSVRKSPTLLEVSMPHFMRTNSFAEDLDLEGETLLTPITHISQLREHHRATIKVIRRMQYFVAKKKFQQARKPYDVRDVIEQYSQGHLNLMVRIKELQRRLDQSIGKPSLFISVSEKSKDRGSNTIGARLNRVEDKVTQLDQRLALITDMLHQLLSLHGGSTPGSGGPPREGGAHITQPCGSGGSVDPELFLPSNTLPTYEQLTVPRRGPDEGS

outcome, inactive:
Cc1cc(C)c(NC(=O)C2CC3CCC2C3)c(C)c1 (stereo not given)
Cc1cc(C)c(NC(=O)CC(C)(C)C)c(Cl)c1
CCCCC(=O)Nc1c(C)cc(C)cc1Cl
Cc1ccc(C)c(NC(=O)C2CC3CCC2C3)c1 (stereo not given)
Cc1cccc(C)c1NC(=O)C1CC2CCC1C2 (stereo not given)

From PubChem BioAssay AID504417 (Johns Hopkins Ion Channel Center, 2011)
